# Tests used:
# [1] = Tmax in Sprague-Dawley rat at 25 mg/kg, po up to 24 hrs; format: ADME, organism-based; settings: in vivo
# How it was run: (§1)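 Male SD rats fasted overnight, water ad libitum, fed 4 h after dosing. Single oral gavage of 25 mg/kg as a homogeneous suspension in 0.5% Tween 80 in 0.5% Na-CMC. Blood drawn into Na-heparin tubes at 0.25, 0.5, 1, 2, 4, 6, 8 and 24 h; plasma stored at -70°C. Parameters by non-compartmental analysis, with C0 taken as zero and BLQ samples set to zero.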
# [2] = Elimination rate constant in Sprague-Dawley rat at 25 mg/kg, po up to 24 hrs; format: ADME, organism-based; settings: in vivo; how it was run: as §1
# [3] = AUC(0 to t) in Sprague-Dawley rat at 25 mg/kg, po up to 24 hrs; format: ADME, organism-based; parameters: route oral, dose 25 mg/kg, time <=24; settings: in vivo; how it was run: as §1
# [4] = Toxicity in female Wistar rat assessed as ratio of heart to body weight at 200 mg/kg, po after 28 days (reference value: 0.38 +/- 0.037); format: organism-based; settings: in vivo, 672 h, time 28 day
# [5] = Toxicity in female Wistar rat assessed as ratio of liver to body weight at 400 mg/kg, po after 28 days (reference value: 3.219 +/- 0.221); format: organism-based; settings: in vivo, 672 h, time 28 day
# [6] = Toxicity in female Wistar rat assessed as ratio of kidney to body weight at 200 mg/kg, po after 28 days (reference value: 0.801 +/- 0.071); format: organism-based; settings: in vivo, 672 h, time 28 day
# [7] = Toxicity in female Wistar rat assessed as ratio of kidney to body weight at 400 mg/kg, po after 28 days (reference value: 0.801 +/- 0.071); format: organism-based; settings: in vivo, 672 h, time 28 day
# [8] = Toxicity in male Wistar rat assessed as ratio of spleen to body weight at 200 mg/kg, po after 28 days (reference value: 0.206 +/- 0.026); format: organism-based; settings: in vivo, 672 h, time 28 day
# [9] = Toxicity in female Wistar rat assessed as ratio of spleen to body weight at 100 mg/kg, po after 28 days (reference value: 0.244 +/- 0.032); format: organism-based; settings: in vivo, 672 h, time 28 day
# [10] = Toxicity in female Wistar rat assessed as ratio of brain to body weight at 400 mg/kg, po after 28 days (reference value: 1.1 +/- 0.078); format: organism-based; settings: in vivo, 672 h, time 28 day
# [11] = Toxicity in female Wistar rat assessed as ratio of ovaries to body weight at 200 mg/kg, po after 28 days (reference value: 0.091 +/- 0.009); format: organism-based; settings: in vivo, 672 h, time 28 day
# [12] = Toxicity in male Wistar rat assessed as ratio of epididymides to body weight at 400 mg/kg, po after 28 days (reference value: 0.361 +/- 0.028); format: organism-based; settings: in vivo, 672 h, time 28 day
# [13] = Toxicity in female Wistar rat assessed as ratio of uterus to body weight at 100 mg/kg, po after 28 days (reference value: 0.335 +/- 0.108); format: organism-based; settings: in vivo, 672 h, time 28 day
# [14] = Toxicity in female Wistar rat assessed as ratio of uterus to body weight at 200 mg/kg, po after 28 days (reference value: 0.335 +/- 0.108); format: organism-based; settings: in vivo, 672 h, time 28 day
# [15] = Toxicity in male Wistar rat assessed as ratio of thymus to body weight at 100 mg/kg, po after 28 days (reference value: 0.148 +/- 0.023); format: organism-based; settings: in vivo, 672 h, time 28 day
# [16] = Toxicity in female Wistar rat assessed as ratio of thymus to body weight at 400 mg/kg, po after 28 days (reference value: 0.260 +/- 0.025); format: organism-based; settings: in vivo, 672 h, time 28 day
# [17] = Toxicity in male Wistar rat assessed as globulin level at 200 mg/kg, po after 28 days (reference value: 2.62 +/- 0.12 g/dl); format: organism-based; settings: in vivo, 672 h, time 28 day
# [18] = Toxicity in female Wistar rat assessed as globulin level at 100 mg/kg, po after 28 days (reference value: 2.44 +/- 0.18 g/dl); format: organism-based; settings: in vivo, 672 h, time 28 day
# [19] = Toxicity in female Wistar rat assessed as globulin level at 400 mg/kg, po after 28 days (reference value: 2.44 +/- 0.18 g/dl); format: organism-based; settings: in vivo, 672 h, time 28 day
# [20] = Toxicity in female Wistar rat assessed as glucose level at 100 mg/kg, po after 28 days (reference value: 78.4 +/- 8.36 mg/dl); format: organism-based; settings: in vivo, 672 h, time 28 day
# [21] = Toxicity in female Wistar rat assessed as glucose level at 200 mg/kg, po after 28 days (reference value: 78.4 +/- 8.36 mg/dl); format: organism-based; settings: in vivo, 672 h, time 28 day
# [22] = Toxicity in female Wistar rat assessed as glucose level at 400 mg/kg, po after 28 days (reference value: 78.4 +/- 8.36 mg/dl); format: organism-based; settings: in vivo, 672 h, time 28 day
# [23] = Toxicity in male Wistar rat assessed as creatinine level at 100 mg/kg, po after 28 days (reference value: 0.61 +/- 0.04 mg/dl); format: organism-based; settings: in vivo, 672 h, time 28 day
# [24] = Toxicity in male Wistar rat assessed as creatinine level at 200 mg/kg, po after 28 days (reference value: 0.61 +/- 0.04 mg/dl); format: organism-based; settings: in vivo, 672 h, time 28 day
# [25] = Toxicity in female Wistar rat assessed as creatinine level at 100 mg/kg, po after 28 days (reference value: 0.6 +/- 0.04 mg/dl); format: organism-based; settings: in vivo, 672 h, time 28 day
# [26] = Toxicity in female Wistar rat assessed as AST level at 100 mg/kg, po after 28 days (reference value: 128.84 +/- 21.42 U/L); format: organism-based; settings: in vivo, 672 h, time 28 day
# [27] = Toxicity in male Wistar rat assessed as ALT level at 200 mg/kg, po after 28 days (reference value: 30.47 +/- 2.63 U/L); format: organism-based; settings: in vivo, 672 h, time 28 day
# [28] = Toxicity in female Wistar rat assessed as ALT level at 100 mg/kg, po after 28 days (reference value: 21.28 +/- 2.31 U/L); format: organism-based; settings: in vivo, 672 h, time 28 day
# [29] = Toxicity in female Wistar rat assessed as ALT level at 400 mg/kg, po after 28 days (reference value: 21.28 +/- 2.31 U/L); format: organism-based; settings: in vivo, 672 h, time 28 day
# [30] = Toxicity in male Wistar rat assessed as albumin level at 400 mg/kg, po after 28 days (reference value: 3.56 +/- 0.08 g.dl); format: organism-based; settings: in vivo, 672 h, time 28 day
# [31] = Toxicity in female Wistar rat assessed as albumin level at 200 mg/kg, po after 28 days (reference value: 3.57 +/- 0.14 g.dl); format: organism-based; settings: in vivo, 672 h, time 28 day
# [32] = Toxicity in female Wistar rat assessed as urea level at 100 mg/kg, po after 28 days (reference value: 48.09 +/- 5.3 mg/dl); format: organism-based; settings: in vivo, 672 h, time 28 day
smiles,measurement,setting,value
Cc1c(Oc2cccc(/C=C3\SC(=O)NC3=O)c2)ncnc1OC1CCN(C(=O)OC(C)(C)C)CC1,Tmax,[1],1.75 h
same,k el at 24 h,[2],9.17e-05 s⁻¹
same,AUC(0-t) at 24 h,[3],19.1 µg·h/mL
same,Ratio,[4],0.394
same,Ratio,[5],3.172
same,Ratio,[6],0.84
same,Ratio,[7],0.806
same,Ratio,[8],0.22
same,Ratio,[9],0.241
same,Ratio,[10],1.069
same,Ratio,[11],0.089
same,Ratio,[12],0.365
same,Ratio,[13],0.345
same,Ratio,[14],0.33
same,Ratio,[15],0.167
same,Ratio,[16],0.244
same,Activity,[17],2.64 g/dL
same,Activity,[18],2.39 g/dL
same,Activity,[19],2.42 g/dL
same,Activity,[20],79.83 mg/dL
same,Activity,[21],82.1 mg/dL
same,Activity,[22],76.54 mg/dL
same,Activity,[23],0.57 mg/dL
same,Activity,[24],0.57 mg/dL
same,Activity,[25],0.63 mg/dL
same,Activity,[26],120.42 U/L
same,Activity,[27],30.15 U/L
same,Activity,[28],22.37 U/L
same,Activity,[29],23.3 U/L
same,Activity,[30],3.54 g/dL
same,Activity,[31],3.65 g/dL
same,Activity,[32],47.84 mg/dL

# From ChEMBL document CHEMBL4732226, “Discovery of a potent G-protein-coupled receptor 119 agonist for the treatment of type 2 diabetes” (Bioorg Med Chem, 2021)
